# Screens from PubChem.
# Many of the other results were omitted from the sample, so hits are more common in it than they were.
# NLRP3 yeast inh: NALP3 inflammasome inhibitors in reconstituted yeast, primary screen, luminescence, uHTS; Yeast reconstituted NLRP3/ASC/caspase-1, beta-gal luminescence, 24 h; inhibition, % at 10 µM; 330,000 compounds, 0.39% hits; AID 2825, 2010;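 active = inhibition of 50% or more; inactive = inhibition below 50%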;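 note: plate controls were induced DMSO wells for no effect and uninduced yeast grown without galactose for full effect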
# PolyA inhibitor: polyadenylation inhibitors in yeast reporter cells, primary screen, luminescence, S. cerevisiae. 300,000 compounds, 0.02% hits. activity score, % at 12 µM. S. cerevisiae SKY197-pL101 polyadenylation reporter, beta-gal luminescence; efflux-impaired pdr1/pdr3 knockout yeast; score 100 = 6 SD above DMSO;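 active = lowest replicate activity score at least 50, where 100 means six control SD above control mean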;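 note: yeast exposed to compound for 9 h at 30 °C; higher score means more reporter readthrough which indicates perturbed polyadenylation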
# T cruzi inh: inhibitors of intracellular T. cruzi growth, primary screen, luminescence, NIH3T3 host cells. T. cruzi beta-gal in NIH3T3, 90 h. AID 1885, 2009. inhibition, % (test concentration not listed). 300,000 compounds, 1.4% hits;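 active = mean inhibition across valid replicates above about 55%, limit read from the data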;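 note: signal also drops with host cell toxicity which is not excluded here; 0% = plate median of DMSO wells and 100% = zero luminescence signal; higher percent means less beta-gal luminescence so fewer parasites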
#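 System: mouse NIH/3T3 fibroblasts infected with β-gal-expressing T. cruzi Tulahuen C4 / Input: NIH/3T3 cells, 5,000 per well / Buffer or medium: Low-serum DMEM with 2% FBS / Probe or stimulus: 5000 reporter trypomastigotes per well / Schedule: ≥90 h infection period, 3 h prior cell attachment / Measured by: GalScreen luminescence, 60 min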
# Calb FLC: C. albicans growth inhibition with fluconazole, primary screen, CaCi-2 strain, Alamar Blue fluorescence. 300,000 compounds, 0.57% hits. C. albicans CaCi-2 + fluconazole, 48 h. AID 1979, 2009. growth inhibition, % (no concentration beside the values);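 active = growth inhibition above about 58% in most replicates, limit read from the data, passing the limit was not always enough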;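 note: all wells also contain fluconazole at 8 µg/ml as a sub-toxic cotreatment; 0% = median of DMSO wells and 100% = median of geldanamycin control wells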
# L major viab: Leishmania major promastigote growth inhibition, primary screen. Leishmania major promastigotes, resazurin fluorescence viability. inhibition, % at 10 µM. 200,000 compounds, 9% hits;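 note: promastigotes grown with compound for 44 hours at 28 °C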
# NALP1 inh: NALP1 inflammasome inhibitors in reconstituted yeast, colorimetric, S. cerevisiae, triplicate retest; S. cerevisiae NALP1/ASC/caspase-1 growth, X-gal OD620, 72 h; inhibition, % at 10 µM; 280,000 compounds, 0.61% hits; AID 2071, 2009; in the data active = inhibition mostly above about 24%, no sharp cut-off; inactive = mostly below about 32%
# NALP3 yeast conf: NALP3 inhibitors retested in yeast, confirmation, luminescence, single concentration; shares compounds with NLRP3 yeast inh; yeast expressing human NALP3; inhibition, % at 10 µM; 1,300 compounds, 81% hits; AID 435006, 2010; in the data active = inhibition above about 48%
# Casp1-ASC yeast: CASP1-PYCARD signaling inhibition in yeast, confirmatory test, counterassay for NLRP3 inhibitor program, one-dose. 1,000 compounds, 66% hits. inhibition, % at 10 µM. yeast expressing Caspase-1-ASC, luminescence counter screen. AID 488784, 2010. shares compounds with NLRP3 yeast inh
# NALP3 yeast rt: NALP3 inhibitors in yeast, repeat test, confirmation, luminescence, single concentration, retest; shares compounds with NLRP3 yeast inh; yeast expressing human NALP3, luminescence read-out; inhibition, % at 10 µM; 1,000 compounds, 53% hits; AID 488794, 2010
# * = called active by the depositor; ? = inconclusive; · = no result shown. Cut-off read from the data, not from the text of the source, unless noted: active = inhibition above about 50%; inactive = the rest.
SMILES,NLRP3 yeast inh,PolyA inhibitor,T cruzi inh,Calb FLC,L major viab,NALP1 inh,NALP3 yeast conf,Casp1-ASC yeast,NALP3 yeast rt
O=C1Nc2ccccc2/C1=C/c1ccccc1F,53.2*,-16.0,3.3,-12.9,·,17.6,53.1*,39.9,39.1
Cc1ccc(-n2c(-c3ccccc3)c[nH]c2=S)cc1,55.9*,-31.7,0.7,-0.8,6.4,-2.9,28.1,·,·
C/C(=N\Nc1ncc(Br)cn1)c1cccc([N+](=O)[O-])c1,50.7*,7.5,-2.1,6.0,·,4.9,61.0*,63.5*,49.2
O=C(Nc1ccc(Nc2ccccc2)cc1)C(Cl)(Cl)Cl,60.7*,-10.1,25.9,-16.0,78.4*,35.9,68.0*,·,·
Cc1cccc(NC(=O)c2cnc3ccccn3c2=O)c1,50.7*,·,·,·,-4.4,·,77.2*,·,·
COc1cc(C2C3=C(CCCC3=O)Nc3ccc4ncccc4c32)ccc1O (stereo unspecified),0.4,-16.4,-36.5,?,-14.0,1.7,·,·,·
Cc1ccccc1N1CCN(S(=O)(=O)c2ccc3oc(=O)ccc3c2)CC1,15.6,10.9,3.5,12.5,-0.1,-13.2,·,·,·
Fc1ccc(-c2nnsc2Sc2ccccn2)cc1,13.8,2.3,-6.4,-20.7,-0.1,-0.2,·,·,·
Oc1ccc2ccccc2c1/C=N/c1nccs1,-6.7,3.5,-9.4,?,-4.2,10.1,·,·,·
Cc1c(NC(=S)SCc2ccccc2)c(=O)n(-c2ccccc2)n1C,4.7,1.3,-19.2,-28.8,-3.3,1.1,·,·,·
Cc1cccc(N2CCN(C(=O)c3ccc4c(c3)CCN4S(C)(=O)=O)CC2)c1C,0.8,19.9,11.9,8.0,·,25.5,·,·,·
COc1ccc(Nc2c(C)cccc2C)cc1,-105.3,-13.3,6.5,12.7,1.2,-46.5,-12.0,·,·
COc1cc(-c2nc3ccccn3c2/N=C/c2cc(OC)c(O)cc2Cl)ccc1O,-105.5,-14.1,-9.2,-3.9,10.8,-11.2,-19.0,·,·
CCn1c(COc2ccc(C)cc2)nc2ccccc21,64.7*,-18.3,-10.0,-1.6,0.1,9.8,78.8*,·,·
CSc1nc2cc(Oc3cccc(Cl)c3Cl)c(Cl)cc2[nH]1,82.9*,-14.2,?,·,·,-7.3,90.9*,96.5*,95.3*
CC(Oc1ccc(F)cc1)C(=O)Nc1nc(-c2ccccn2)cs1 (stereo unspecified),55.3*,5.7,50.7,0.2,·,·,73.5*,82.2*,74.5*
Cc1ccc[n+](CC(=O)Nc2cc(C(F)(F)F)ccc2Cl)c1,3.5,2.5,-17.9,19.8,-7.9,24.4,·,·,·
CCC(c1nnnn1Cc1cccs1)N1CCN(c2nc3ccccc3s2)CC1 (stereo unspecified),1.0,8.9,?,3.1,28.7,16.3,·,·,·
N/C(=N/OC(=O)c1cccc([N+](=O)[O-])c1)c1cccc([N+](=O)[O-])c1,0.4,0.0,-0.9,-4.4,-1.2,3.6,·,·,·
CC1(c2nnc(-c3ccccc3)o2)CC(c2c(Cl)cccc2Cl)=NO1 (stereo unspecified),55.0*,-20.3,-3.9,-7.2,·,·,70.8*,32.1,37.4
COc1ccc(-n2c(-c3ccc(Cl)cc3)c[nH]c2=S)cc1,56.6*,-2.3,-2.8,-9.3,·,-19.0,79.6*,50.7*,38.4
COc1cc(N2CCCC2)c(OC)cc1/C=C(/C#N)c1ccc(F)cc1,34.2,12.7,-4.5,2.0,11.2,12.1,·,·,·
CCC(C)(C)n1nnnc1C(c1cccs1)N1CCc2ccccc21 (stereo unspecified),-101.5,2.1,6.9,-0.2,32.0,17.9,-17.6,·,·
COCCN(CC(=O)NCc1ccc(OC)cc1)C(=O)CCC(=O)Nc1nccs1,20.1,5.4,-0.3,2.1,-9.1,1.8,·,·,·
CCc1cccc(C)c1NC(=O)CN(C)C1=NS(=O)(=O)c2ccccc21,15.8,·,·,·,·,·,·,·,·
SMILES,NLRP3 yeast inh,PolyA inhibitor,T cruzi inh,Calb FLC,L major viab,NALP1 inh,NALP3 yeast conf,Casp1-ASC yeast,NALP3 yeast rt
CCOc1ncnc2c1[nH]c1ccccc12,61.2*,-18.0,-4.3,0.3,·,·,82.2*,·,·
Cc1cccc(C(=O)Nc2scc(-c3ccc(Br)cc3)c2C(=O)O)c1,61.0*,?,-13.7,5.6,·,·,61.2*,13.1,25.9
COCCn1cnc2c1c(=O)n(CC(=O)Nc1cc(C)on1)c(=O)n2Cc1ccccc1,11.6,12.9,4.8,6.1,0.0,-2.0,·,·,·
CCN1CCN(c2ccc(Cl)cc2NC(=O)c2ccc(-n3nc(C)cc3C)cc2)CC1,51.3*,·,·,·,·,·,44.2,39.0,32.1
COc1ccc(S(=O)(=O)NNC(=O)C2CC(c3cccnc3)=NO2)cc1 (stereo unspecified),-2.8,·,5.8,-1.5,0.3,-7.4,·,·,·
Cc1ccccc1C(=O)Nc1nnc(SC(C)C)s1,51.4*,-2.6,9.9,9.6,5.7,-15.4,37.5,71.0*,63.0*
O=S(=O)(Oc1ccc(Cl)cc1)c1cccc2cccnc12,58.5*,-5.7,·,6.5,·,15.8,54.0*,71.5*,60.6*
Cc1cccc(NC(=O)c2cc(NC(=O)C3CCCCC3C(=O)O)ccc2N2CCCCC2)c1 (stereo unspecified),4.9,·,·,·,-1.7,-5.2,·,·,·
Cc1ccc(-c2csc(NC(=O)/C=C/c3ccco3)c2C(=O)O)cc1,82.8*,0.9,-3.7,6.0,-0.8,8.7,90.2*,89.8*,83.7*
O=C(NCCCc1ccccc1)c1c(O)nc2sccn2c1=O,63.4*,16.6,-9.6,-23.4,·,·,77.4*,39.4,59.0*
COc1ccc(-c2nnc(SCc3cccc(C#N)c3)o2)cc1,53.5*,14.6,12.3,-10.0,-6.8,0.3,36.9,·,·
Oc1cccc(NC(=S)N=Nc2c(O)[nH]c3ccccc23)c1,20.4,0.3,-6.7,5.1,·,-5.9,·,·,·
CC(=O)Nc1ccc(C(=O)NNS(=O)(=O)c2ccc(C)cc2)cc1,26.5,19.6,-10.8,-7.2,-6.8,17.9,·,·,·
COc1ccc(Cc2nnc(SCC(=O)Nc3c(C)cccc3C)[nH]c2=O)cc1,22.5,19.7,-21.5,-0.9,·,·,·,·,·
Cc1nc2ccccc2c2c1C(=O)NC2=O,-0.4,-10.9,4.1,-2.2,·,·,·,·,·
O=C(Nc1ccc(-c2nc3cccnc3s2)cc1)c1ccco1,51.4*,-12.1,-3.1,-5.4,-11.7,·,71.8*,46.5,48.1
O=C(NCCCCc1ccccc1)c1ccccc1F,54.1*,-11.8,-5.6,2.0,·,21.5,62.5*,53.1*,44.0
CC(C)c1ccc(Nc2nnc(SCC(=O)Nc3ncc(S(=O)(=O)c4ccc([N+](=O)[O-])cc4)s3)s2)cc1,19.0,4.0,-2.8,-2.2,-2.8,4.6,·,·,·
COc1ccccc1NC(=O)Nc1ccc(C)cn1,61.1*,-22.9,-7.1,3.0,·,-3.4,76.3*,68.2*,64.8*
CS/C(=N\S(=O)(=O)c1cccs1)Nc1cccc(Cl)c1C,-117.6,85.9*,-17.3,57.2,-1.9,13.6,-3.3,·,·
